According to ChEMBL document CHEMBL3593224, “Design, synthesis and biological evaluation of a novel series of peripheral-selective noradrenaline reuptake inhibitor” (Bioorg Med Chem, 2015):
Active and inactive are the calls of the source. The rule behind the calls is not given here.

How the values were obtained:
Homo sapiens [1] = species: Homo sapiens; test: Selectivity index, ratio of IC50 for human SERT to IC50 for human NET
Outline: (§1)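 Ratio of IC50s from two [3H]-uptake assays in CHO cells (SERT or human NET expressing), seeded overnight in HEPES-buffered saline with glucose and 0.5% BSA. Radioligand added from 200 nM dilutions. SERT: [3H]-5-hydroxytryptamine, 20 min. NET: [3H]-norepinephrine, 45 min. Washed, scintillation counted; IC50 with 95% CI, n=2.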

CYP2D6 = CYP2D6 (Homo sapiens, UniProt P10635); test: Inhibition of CYP2D6 (unknown origin) at 10 uM; format: ADME
Sequence of CYP2D6 (P10635 whole entry): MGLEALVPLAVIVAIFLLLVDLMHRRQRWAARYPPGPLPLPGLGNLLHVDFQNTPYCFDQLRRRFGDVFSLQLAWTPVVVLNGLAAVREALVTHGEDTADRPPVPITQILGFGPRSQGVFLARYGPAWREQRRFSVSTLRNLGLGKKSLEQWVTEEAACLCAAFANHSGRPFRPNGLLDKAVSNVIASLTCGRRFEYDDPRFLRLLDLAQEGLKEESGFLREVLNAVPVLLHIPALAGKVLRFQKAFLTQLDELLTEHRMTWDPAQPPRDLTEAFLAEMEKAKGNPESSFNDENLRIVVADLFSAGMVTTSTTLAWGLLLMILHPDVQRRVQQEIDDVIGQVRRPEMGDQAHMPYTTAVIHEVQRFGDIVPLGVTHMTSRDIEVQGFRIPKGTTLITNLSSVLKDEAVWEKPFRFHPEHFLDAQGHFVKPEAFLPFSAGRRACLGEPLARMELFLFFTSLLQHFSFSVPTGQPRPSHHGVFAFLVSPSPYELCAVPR

Homo sapiens [2] = species: Homo sapiens; test: Selectivity index, ratio of IC50 for human DAT to IC50 for human NET
Outline: as §1, with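 “stably expressing human DAT” for “(SERT”, “NET,” for “human NET expressing),”, “DAT: [3H]-dopamine plus cold dopamine (10 µM dilution), 60” for “SERT: [3H]-5-hydroxytryptamine, 20”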

[3] = molecular target: Sodium-dependent noradrenaline transporter (Homo sapiens, UniProt P23975); test: Inhibition of human NET expressed in CHOK1 cells incubated for 45 mins by [3H]-norepinephrine uptake assay; format: cell-based, CHO-K1
Sequence of Sodium-dependent noradrenaline transporter (P23975 whole entry): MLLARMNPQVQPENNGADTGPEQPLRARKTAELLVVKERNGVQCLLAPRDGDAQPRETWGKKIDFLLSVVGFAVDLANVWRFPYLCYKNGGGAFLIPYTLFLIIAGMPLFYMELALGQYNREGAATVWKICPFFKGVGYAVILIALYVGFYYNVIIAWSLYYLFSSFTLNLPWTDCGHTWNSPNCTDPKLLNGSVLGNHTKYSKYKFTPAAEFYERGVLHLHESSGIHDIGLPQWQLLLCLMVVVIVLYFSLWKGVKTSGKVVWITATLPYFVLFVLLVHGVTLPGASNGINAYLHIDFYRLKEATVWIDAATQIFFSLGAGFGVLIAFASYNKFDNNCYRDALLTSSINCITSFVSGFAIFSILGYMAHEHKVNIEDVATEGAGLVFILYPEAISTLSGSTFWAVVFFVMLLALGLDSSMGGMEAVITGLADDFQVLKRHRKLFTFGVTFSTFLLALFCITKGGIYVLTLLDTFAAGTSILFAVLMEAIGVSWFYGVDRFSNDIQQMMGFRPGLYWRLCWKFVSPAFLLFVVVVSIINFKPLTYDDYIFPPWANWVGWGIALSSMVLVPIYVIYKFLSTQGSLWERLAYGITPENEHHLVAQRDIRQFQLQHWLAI
Outline: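 Human NET stably expressed in CHO cells (Ham/F12, 10% FBS), seeded 3 × 10^5 cells/mL, overnight culture. In HEPES-buffered salt/glucose buffer with 0.5% BSA, compound then [3H]-norepinephrine (diluted to 200 nM before addition) added; uptake 45 min, two PBS washes, scintillation counting. 10 µM desipramine taken as 100% inhibition; IC50 and 95% confidence interval from n=2.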

[4] = molecular target: Sodium-dependent serotonin transporter (Homo sapiens, UniProt P31645); test: Inhibition of human SERT expressed in CHOK1 cells incubated for 20 mins by [3H]-5-hydroxytryptamine uptake assay; format: cell-based, CHO-K1
Sequence of Sodium-dependent serotonin transporter (P31645 whole entry): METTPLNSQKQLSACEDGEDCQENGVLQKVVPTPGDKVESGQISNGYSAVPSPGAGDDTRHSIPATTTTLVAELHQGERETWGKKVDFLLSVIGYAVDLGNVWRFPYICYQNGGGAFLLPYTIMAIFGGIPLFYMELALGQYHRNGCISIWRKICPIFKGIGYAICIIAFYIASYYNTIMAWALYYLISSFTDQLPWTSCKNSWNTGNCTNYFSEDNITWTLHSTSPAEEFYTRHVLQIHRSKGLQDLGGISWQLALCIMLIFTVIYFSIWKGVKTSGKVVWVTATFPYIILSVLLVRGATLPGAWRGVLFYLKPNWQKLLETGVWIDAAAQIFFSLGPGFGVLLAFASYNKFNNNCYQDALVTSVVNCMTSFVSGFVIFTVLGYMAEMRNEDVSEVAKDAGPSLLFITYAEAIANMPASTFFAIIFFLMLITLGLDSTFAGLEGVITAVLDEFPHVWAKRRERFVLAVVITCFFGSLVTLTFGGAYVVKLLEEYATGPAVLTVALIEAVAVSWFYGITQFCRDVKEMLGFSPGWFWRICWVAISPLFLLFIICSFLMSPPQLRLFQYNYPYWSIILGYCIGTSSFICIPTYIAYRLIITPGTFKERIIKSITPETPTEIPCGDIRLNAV
Outline: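 CHO cells stably expressing human SERT, cultured in Ham/F12 plus 10% FBS, plated 3 × 10^5 cells/mL overnight. Buffer: 126 mM NaCl, 10 mM HEPES, glucose, 0.5% BSA; compound added at 10× then diluted, followed by [3H]-5-HT (200 nM stock). After 20 min, buffer removed, cells washed twice with PBS, radioactivity counted; IC50 and 95% CI from two experiments.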

[5] = molecular target: Sodium-dependent dopamine transporter (Homo sapiens, UniProt Q01959); test: Inhibition of human DAT expressed in CHOK1 cells incubated for 60 mins by [3H]-dopamine uptake assay; format: cell-based, CHO-K1
Sequence of Sodium-dependent dopamine transporter (Q01959 whole entry): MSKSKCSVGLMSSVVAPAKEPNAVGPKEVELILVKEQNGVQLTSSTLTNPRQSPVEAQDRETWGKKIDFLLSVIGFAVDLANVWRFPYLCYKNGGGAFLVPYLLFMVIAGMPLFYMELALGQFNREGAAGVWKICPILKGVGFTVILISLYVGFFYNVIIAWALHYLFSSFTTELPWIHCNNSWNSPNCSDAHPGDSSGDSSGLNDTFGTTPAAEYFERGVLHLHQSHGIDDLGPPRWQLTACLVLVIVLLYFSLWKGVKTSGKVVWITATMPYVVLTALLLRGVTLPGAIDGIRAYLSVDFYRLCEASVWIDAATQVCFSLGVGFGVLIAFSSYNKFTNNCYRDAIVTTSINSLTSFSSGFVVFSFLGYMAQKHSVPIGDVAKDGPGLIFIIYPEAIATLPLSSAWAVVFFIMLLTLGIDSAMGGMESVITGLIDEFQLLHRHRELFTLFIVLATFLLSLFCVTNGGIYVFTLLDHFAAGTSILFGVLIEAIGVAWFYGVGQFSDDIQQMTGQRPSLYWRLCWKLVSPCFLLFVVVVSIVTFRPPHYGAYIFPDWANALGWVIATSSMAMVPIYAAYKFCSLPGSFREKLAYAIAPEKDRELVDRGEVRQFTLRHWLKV
Outline: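 CHO cells stably expressing human DAT, grown in Ham/F12 with 10% FBS, seeded 3 × 10^5 cells/mL and cultured overnight. Compound added in buffer (NaCl, KCl, KH2PO4, MgSO4, 10 mM HEPES, CaCl2, glucose, 0.5% BSA), then [3H]-dopamine (200 nM stock, with 10 µM cold dopamine stock); 60 min uptake, PBS wash, scintillation count. 100 µM nomifensine as 100% inhibition; IC50 with 95% CI, n=2.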

hERG (KCNH2) = hERG (KCNH2) (Homo sapiens, UniProt Q12809); test: Inhibition of human ERG at 10 uM
Sequence of hERG (KCNH2) (Q12809 whole entry): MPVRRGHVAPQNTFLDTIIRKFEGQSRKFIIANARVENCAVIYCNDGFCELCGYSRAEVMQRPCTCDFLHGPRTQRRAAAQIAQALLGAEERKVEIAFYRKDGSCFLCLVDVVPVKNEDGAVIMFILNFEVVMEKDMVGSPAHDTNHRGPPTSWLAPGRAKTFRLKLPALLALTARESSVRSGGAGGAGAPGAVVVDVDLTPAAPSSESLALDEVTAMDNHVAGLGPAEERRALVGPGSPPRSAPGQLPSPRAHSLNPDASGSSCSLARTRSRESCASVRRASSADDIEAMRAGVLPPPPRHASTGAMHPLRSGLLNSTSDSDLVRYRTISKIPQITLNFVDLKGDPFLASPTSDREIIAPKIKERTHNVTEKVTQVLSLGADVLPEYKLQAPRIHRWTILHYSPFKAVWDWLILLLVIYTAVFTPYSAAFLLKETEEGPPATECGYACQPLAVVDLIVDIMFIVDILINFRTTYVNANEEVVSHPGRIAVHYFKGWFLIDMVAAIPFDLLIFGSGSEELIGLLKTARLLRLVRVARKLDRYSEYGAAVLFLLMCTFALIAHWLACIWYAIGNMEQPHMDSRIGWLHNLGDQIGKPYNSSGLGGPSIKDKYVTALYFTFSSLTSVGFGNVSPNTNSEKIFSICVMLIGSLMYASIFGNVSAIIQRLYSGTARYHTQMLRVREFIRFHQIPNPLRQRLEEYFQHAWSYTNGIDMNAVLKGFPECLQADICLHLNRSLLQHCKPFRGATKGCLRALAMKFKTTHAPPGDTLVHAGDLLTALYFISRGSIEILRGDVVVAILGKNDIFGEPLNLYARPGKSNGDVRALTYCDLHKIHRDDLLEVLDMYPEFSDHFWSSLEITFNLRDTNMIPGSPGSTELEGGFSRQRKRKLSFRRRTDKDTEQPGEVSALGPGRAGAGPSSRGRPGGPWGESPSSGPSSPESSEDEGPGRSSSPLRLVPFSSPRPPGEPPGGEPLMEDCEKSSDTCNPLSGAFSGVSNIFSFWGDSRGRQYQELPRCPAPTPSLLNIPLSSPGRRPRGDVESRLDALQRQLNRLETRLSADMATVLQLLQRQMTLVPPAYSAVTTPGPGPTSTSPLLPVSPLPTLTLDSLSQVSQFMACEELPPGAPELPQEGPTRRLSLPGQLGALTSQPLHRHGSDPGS

Rattus norvegicus [6] = test: In-vivo occupancy at NET in Sprague-Dawley rat brain cortex at 3 mg/kg, iv by [3H]-nisoxetine […] assay; format: functional
Outline: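 Female Sprague-Dawley rats under urethane anaesthesia (i.p.) got compound i.v. The left cortex was removed 20 min later and homogenised in Tris-Cl pH 7.5/NaCl/KCl buffer. Membranes at 4 mg/mL protein were incubated 1 h at room temperature with [3H]-nisoxetine (25 nmol/L solution), with desipramine for nonspecific binding. Filtered on GF/B; occupancy taken against vehicle specific binding (100%).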

Rattus norvegicus [7] = test: Increase in urethral resistance in rat assessed as increase in leak point pressure at 0.3 to 3 mg/kg, iv measured 30 mins post dose by Evans blue dye based assay; format: functional, organism-based; settings: Urethra
Rattus norvegicus [8] = test: Increase in urethral resistance in rat assessed as increase in leak point pressure at 1 to 10 mg/kg, sc measured 30 mins post dose by Evans blue dye based assay; format: functional, organism-based; settings: Urethra

SMILES	Ratio IC50 (Homo sapiens [1])	inhibition at 10 µM (CYP2D6) [%]	Ratio IC50 (Homo sapiens [2])	IC50 [3] [nM]	IC50 [4] [nM]	IC50 [5] [nM]	inhibition at 10 µM (hERG (KCNH2)) [%]	Occ (Rattus norvegicus [6]) [%]	Activity (Rattus norvegicus [7])	Activity (Rattus norvegicus [8])
OCC1(c2ccc(Cl)c(Cl)c2)CCCNCC1 (racemic)	17	44	> 480	2.1	35	> 1000	–	–	–	–
NC(=O)[C@@H]1CNCCO[C@H]1c1ccc(Cl)c(Cl)c1	15	–	> 190	52	780	> 10000	–	–	–	–
OC[C@@]1(c2ccc(Cl)c(Cl)c2)CCNCCO1	35	23	> 1800	5.6	200	> 10000	–	–	–	–
CC(=O)NCC[C@@H]1CNCCO[C@H]1c1ccc(Cl)c(Cl)c1	35	–	> 170	5.8	200	> 1000	–	–	–	–
CC(=O)NC[C@@H]1CNCCO[C@H]1c1ccc(Cl)c(Cl)c1.O=C(O)/C=C/C(=O)O	450	–	4400	0.33	150	1500	15	-14	Dose-dependent effect	–
CC(=O)NC[C@@H]1CNCCO[C@H]1c1ccc(Cl)c(C)c1	150	–	> 300	3.3	480	> 1000	–	–	–	–
CC(=O)NC[C@@H]1CNCCO[C@H]1c1ccc(C)c(Cl)c1	200	–	> 300	3.4	680	> 1000	–	–	–	–
OC[C@H]1CNCCO[C@H]1c1ccc(Cl)c(Cl)c1	20	47	> 170	6	120	> 1000	–	–	–	–
OC[C@@H]1CNCCO[C@@H]1c1ccc(Cl)c(Cl)c1	1.3	58	> 120	8.5	11	> 1000	–	–	–	–
CC(=O)NC[C@@H]1CNCCO[C@H]1c1ccc(Cl)c(F)c1.Cl	> 440	–	> 440	2.3	> 1000	> 1000	–	-2.8	–	–
CCOc1ccccc1O[C@@H](c1ccccc1)[C@@H]1CNCCO1	–	–	–	–	–	–	–	–	–	Active
CNC(=O)[C@@H]1CNCCO[C@H]1c1ccc(Cl)c(Cl)c1	> 83	–	> 83	12	> 1000	> 1000	–	–	–	–
CC(=O)NC[C@@H]1CNCCO[C@H]1c1ccc(F)c(Cl)c1.O=C(O)/C=C/C(=O)O	> 76	–	> 76	13	> 1000	> 1000	–	1.7	–	–
CN(C)C(=O)[C@@H]1CNCCO[C@H]1c1ccc(Cl)c(Cl)c1.Cl	460	–	91	0.77	350	70	–	68	–	–
OC[C@]1(c2ccc(Cl)c(Cl)c2)CCNCCO1	0.47	21	> 14	700	330	> 10000	–	–	–	–
Cl.OC[C@@H]1CNCCO[C@H]1c1ccc(Cl)c(Cl)c1	50	34	1800	2	97	3100	–	68	–	–
OC[C@H]1CNCCO[C@@H]1c1ccc(Cl)c(Cl)c1	6.1	45	230	5.8	36	1400	–	–	–	–
OCC1(c2ccc(Cl)c(Cl)c2)CCNCCO1 (racemic)	12	19	> 590	17	200	> 10000	–	–	–	–
